# Test results taken from the RNAGym collection of RNA variant scans (doi:10.1126/science.aae0568).
# Fewer inactive variants are shown than the library holds.
# B1: tRNA (parent)
# chain: GUUCCGUUGGCGUAAUGGUAACGCGUCUCCCUCCUAAGGAGAAGACUGCGGGUUCGAGUCCCGUACGGAACG
# Variants of: B1
# Experiment: yeast fitness relative to wild type (ratio to wild type); higher = fitter; tRNA-Arg(CCU), competitive growth, 37 C, YPD
# Outline: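 Start and end populations of a pooled competition were compared by 100-nucleotide paired-end sequencing of gene amplicons. The Saccharomyces cerevisiae strains carried tRNA-Arg(CCU) gene variants at the native genomic locus, synthesised with a 3% per-site mutation rate at 69 sites, and competed in YPD at 37°C for 24 hours in six parallel replicates. Darwinian fitness relative to wild type was based on the change in genotype frequencies. Genotypes required ≥ 100 starting reads, and estimates < 0.5 were set to 0.5.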
row,Variant,yeast fitness
1,GUUCCGUUGGCGUAAUGGUAACGCGUCUCCCUGCUAAGGAGAAGACUGCGAGUUAGAGUCCCGUACGGAACG [C33G G51A C55A],≤ 0.5
2,GUUCCGUUGGCGUAAUGGUAACGCGUCUCCCUGCUAAGGAGAAGAAUGCGGGUUCGAGUCCCGUACGGAACG [C33G C46A],0.71
3,GUUCCGUUGGCGUAAUGGUAACGCGUCUCCCUGCUAAGGAGAAGACUGCAGGUUCGAGUCCCGUACGGAACG [C33G G50A],0.614
4,GUUCCGUUGGCGUAAUGGUAACGCGUCUCCCUGCUAAGGAGAAGACUGCGGGUUCGAGUCCCUGACGGAACG [C33G G63U U64G],0.665
5,GUUCCGUUGGCGUAAUGGUAACGCGUCUCCCUGCUAAGGAGAAGACUGCGGGUUCGAGUCCCUAACGGAACG [C33G G63U U64A],0.553
6,GUUCCGUUGGCGUAAUGGUAACGCGUCUCCCUGCUAAGGAGAAGACUGCGGCUUCGAGUCUCGUACGGAACG [C33G G52C C61U],0.566
7,GUUCCGUUGGCGUAAUGGUAACGCGUCUCCCUGCUAAGGACAAGACUGCGGGUUCCAACCCCCUUCGGAACG [C33G G41C G56C G58A U59C G63C A65U],≤ 0.5
8,GUUCCGUUGGCGUAAUGGUAACGCGUCUCCCUGCUAAAGAAAAGACUGCGGGUUCGAGUCCCGUACGGAACG [C33G G38A G41A],≤ 0.5
9,GUUCCGUUGGCGUAAUGGUAACGCGUCUCCCUGCUAAGGAGAAGACUGCGGCUUCGAGUCUCGCACGGAACG [C33G G52C C61U U64C],≤ 0.5
10,GUUCCGUUGGCGUAAUGGUAACGCGUCUCCCUGCUAAGGAGAAGACUGCGGGUUCGUGUCCCGUACGGAACG [C33G A57U],≤ 0.5
11,GUUCCGUUGGCGUAAUGGUAACGCGUCUCCCUGCUAAGGAGAAGACUGCGGGUUCGCGUCCCGUACGGAACG [C33G A57C],≤ 0.5
12,GUUCCGUUGGCGUAAUGGUAACGCGUCUCCCUGCUAAGGAGAAGGCUGCGGGUUCGAGUCCCGUACGGAUCG [C33G A45G A70U],≤ 0.5
13,GUUCCGUUGGCGUAAUGGUAACGCGUCUCCCUGCUAAGGACAAGACUGCGGGUUCGAGUCGCGUUCGGAACG [C33G G41C C61G A65U],≤ 0.5
14,GUUCCGUUGGCGUAAUGGUAACGCGUCUCCCUGUUAAGGAGAAGACUGCGGGUUCGAGUCCCGUACGGAACG [C33G C34U],0.563
15,GUUCCGUUGGCGUAAUGGUAACGCGUCUCCCUGCUAACGAGAAGACUGCGGGUUAGAGUCCCGUUCGGAACG [C33G G38C C55A A65U],0.665
16,GUUCCGUUGGCGUAAUGGUAACGCGUCUCCCUGCUAAGGAGAAGACUGCGGGUUCGAGUCCCGUACUCUACG [C33G G67U G68C A69U],≤ 0.5
17,GUUCCGUUGGCGUAAUGGUAACGCGUCUCCCUGCUAAGGAGAAGACUGCGGGUUCGAGUCCCGUACGGCUCG [C33G A69C A70U],0.611
18,GUUCCGUUGGCGUAAUGGUAACGCGUCUCCCUGCUAAGGAGAACACUGCGGGUUCGAGUCCCGUACGGAACG [C33G G44C],0.735
19,GUUCCGUUGGCGUAAUGGUAACGCGUCUCCCUGCUAAGGACACGACUGCGGGUUCGAGUCUCGUAUGGAACG [C33G G41C A43C C61U C66U],≤ 0.5

row,Variant,yeast fitness
1,GUUCCGUUGGCGUAAUGGUAACGCGUCUCCCUGUUAAGGAGAAGACUGCGGGUUUGAGUCCCGUUCGCAACG [C33G C34U C55U A65U G68C],≤ 0.5
2,GUUCCGUUGGCGUAAUGGUAACGCGUCUCCCUGUUAACGAGAAGACUGCGGGUUCGAGUCCCGUACGGAACG [C33G C34U G38C],≤ 0.5
3,GUUCCGUUGGCGUAAUGGUAACGCGUCUCCCUGCUAACGAGAAGACUGCGGGUUCGAGUCCCGUACGGACCG [C33G G38C A70C],0.705
4,GUUCCGUUGGCGUAAUGGUAACGCGUCUCCCUGCUAAGGAGAAGACUGCGGGUUCGAGUCACGUAUGGAACG [C33G C61A C66U],0.583
5,GUUCCGUUGGCGUAAUGGUAACGCGUCUCCCUGCUAAGGAGAAGACUACGGGUUCGAGUCCCGAACGGAACG [C33G G48A U64A],0.613
6,GUUCCGUUGGCGUAAUGGUAACGCGUCUCCCUGCUAAGGAGAAGACUGCGGGUUCGAGUCCUGUACGGACCG [C33G C62U A70C],0.618
7,GUUCCGUUGGCGUAAUGGUAACGCGUCUCCCUGCUAAGGACAAGACUGCGGGUUCGAGUCCCGUACGGAACG [C33G G41C],0.58
8,GUUCCGUUGGCGUAAUGGUAACGCGUCUCCCUGCUAAGGAAAAGACAGCGGGUUCGAGUCUCGUACGGUACG [C33G G41A U47A C61U A69U],≤ 0.5
9,GUUCCGUUGGCGUAAUGGUAACGCGUCUCCCUGCUAACGAGAAGACUGCGGGUUCGAGUCCCGUACGGAACG [C33G G38C],0.548
10,GUUCCGUUGGCGUAAUGGUAACGCGUCUCCCUGCUAAGGAGAAGCCUGCGGGUUCGAGUCCCGUAAGGAACG [C33G A45C C66A],0.514
11,GUUCCGUUGGCGUAAUGGUAACGCGUCUCCCUGGUAAGGAGAGGAGUGCGGGUUCGAGUCCCGUACGGAACG [C33G C34G A43G C46G],≤ 0.5
12,GUUCCGUUGGCGUAAUGGUAACGCGUCUCCCUGCUAAGGAGAAGACUGCGGGUUCGAGUCCCGUACAGCACG [C33G G67A A69C],≤ 0.5
13,GUUCCGUUGGCGUAAUGGUAACGCGUCUCCCUGCUAAGGAGAAGACUGCGCGUUCGAGUCCCGUACGGAACG [C33G G51C],≤ 0.5
14,GUUCCGUUGGCGUAAUGGUAACGCGUCUCCCUGCUAAGGAGAAGACUGCGAGUUCGAGUCCCGUACGGAACG [C33G G51A],0.626
15,GUUCCGUUGGCGUAAUGGUAACGCGUCUCCCUGCUAAGGAGAAGACUGCGGGUUCGAGUCCGGUACGGAACG [C33G C62G],0.597
16,GUUCCGUUGGCGUAAUGGUAACGCGUCUCCCUGCUAAGGAGAAGACUGCGGGUUCCAGUCCCGUACGGAUCG [C33G G56C A70U],0.727
17,GUUCCGUUGGCGUAAUGGUAACGCGUCUCCCUGGCAAGGAGAAGAUUGCGGGUUCGAGUCCCGUACGGAACG [C33G C34G U35C C46U],≤ 0.5
18,GUUCCGUUGGCGUAAUGGUAACGCGUCUCCCUGCUAAGGAGAAGCCUGCGGGUUCGAGUCCCGUACGGAACG [C33G A45C],0.684
19,GUUCCGUUGGCGUAAUGGUAACGCGUCUCCCUGCUAAGGAGAAGACUGCGGGUUCGAGUCCCCUACGGAACG [C33G G63C],≤ 0.5
